Data published in ChEMBL document CHEMBL1140185, “Conjugated chitosan as a novel platform for oral delivery of paclitaxel” (J Med Chem, 2008).
Values after ≈ are worked out from the molar mass of the structure shown.

Columns and labels:
Mus musculus [1] = assay: Toxicity in human NCI-H358 cells xenografted NCR nu/nu mouse assessed as decrease in body weight at 10 mg/kg, iv; assay type: organism-based; set-up: dose 10 mg/kg, route intravenous; settings: in vivo
Procedure, shortened: (§1)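 Female athymic NCR nu/nu mice (20-25 g), inoculated sc with about 6 × 10^6 NCI-H358 cells. Dosing began at tumors ≥150 mm3: 10 mg/kg/day formulated PTX iv, or conjugate po, every other day for six doses. Saline and LMWC controls. Caliper volumes taken as (1/2)(L × W2), and body weight tracked. n = 8-12; Student's t-test.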

NCI-H358 [2] = assay: Anticancer activity against human NCI-H358 cells by MTT assay; assay type: functional, cell-based
NCI-H358 [3] = assay: Antitumor activity against human NCI-H358 cells xenografted NCR nu/nu mouse assessed as suppression of tumor growth at 10 mg/kg, iv; assay type: functional; procedure, shortened: as §1
[4] = Half life in ICR mouse at 10 mg/kg, iv; assay type: ADME, organism-based; set-up: dose 10 mg/kg, route intravenous; settings: in vivo
Procedure, shortened: (§2)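 ICR mice (25-30 g). IV arm: 10 mg/kg PTX in cremophor EL/ethanol via tail vein. Oral arm: 5 or 10 mg PTX-equivalent/kg conjugate in 10% DMSO by gavage after a 12 h fast. Retro-orbital blood taken into sodium citrate and spun 800g for 20 min. Plasma extracted with ethyl acetate; free PTX measured by HPLC. Oral bioavailability is relative to 10 mg/kg IV. n = 5.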

[5] = AUC (0 to 48 hrs) in ICR mouse at 10 mg/kg, iv; assay type: ADME, organism-based; set-up: time < 48 hr, dose 10 mg/kg, route intravenous; settings: plasma; procedure, shortened: as §2
MDA-MB-231 = assay: Anticancer activity against human MDA-MB-231 cells by MTT assay
SK-OV-3 = assay: Anticancer activity against human SKOV3 cells by MTT assay; assay type: functional, cell-based
[6] = Oral bioavailability in cyclosporine A pretreated ICR mouse; assay type: ADME, organism-based; settings: in vivo, in the assay text read “in ICR mouse” for “in cyclosporine A pretreated ICR mouse”
Procedure, shortened: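 ICR mice (25-30 g) fasted 12 h, then gavaged with PTX or conjugate (PTX-equivalent). The oral solution included 15 mg/kg cyclosporine A where given. Retro-orbital blood spun at 3000g for 20 min; plasma PTX measured by HPLC. n = 4-5.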

[7] = Drug uptake in tumor of iv dosed C57BL/6 mouse bearing mouse B16F10 cells after 30 mins; assay type: ADME, organism-based, C57BL6, Neoplasm, B16-F10; settings: in vivo, 0.5 h
Mus musculus [8] = assay: Bioavailability in ICR mouse at 10 mg/kg, iv; assay type: ADME, organism-based; settings: in vivo; procedure, shortened: as §2

With `CC(=O)O[C@H]1C(=O)[C@@]2(C)[C@H]([C@H](OC(=O)c3ccccc3)[C@]3(O)C[C@H](OC(=O)[C@H](O)[C@@H](NC(=O)c4ccccc4)c4ccccc4)C(C)=C1C3(C)C)[C@]1(OC(C)=O)CO[C@@H]1C[C@@H]2O` [PACLITAXEL] the Activity (Mus musculus [1]) was “Toxic”, the IC50 (NCI-H358 [2]) was 3.8 µg/mL (≈ 4.45 µM) and the Activity (NCI-H358 [3]) was 80%. It also gave a half-life [4] of 33.6 min, an AUC(0-t) at 48 h [5] of 35300 ng·h/mL and an IC50 (MDA-MB-231) of 3.9 µg/mL (≈ 4.57 µM). The IC50 (SK-OV-3) was 4 µg/mL (≈ 4.68 µM), the bioavailability [6] was 0.23% and the Drug uptake [7] was 0.5%. It also gave an F (Mus musculus [8]) of 100%.
